# Screening results deposited in PubChem by several laboratories.
# RAM inhibit = blocks the yeast RAM network. hit rate 1.8% among 190,000. AID 868. S. cerevisiae dse1pr::URA3 reporter, 5-FOA growth OD615, 2 d; analog-sensitive cbk1-as2 kinase mutant strain. inhibition, % at 50 µM;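 active = inhibition above a set limit, 3 SD over mean compound inhibition, cut at about 8.4% in these data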;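 note: 0% = DMSO-only wells with no growth and 100% = 10 µM 1-NA-PP1 full growth; inhibition rescues growth on 5-FOA so higher OD means more RAM inhibition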
# ABCB1 block = blocks JC-1 efflux by human ABCB1 transporter | inhibition, % at 6.6 µM | P08183 | CCRF-Adr cells, flow cytometry | AID 1326 | hit rate 0.067% among 190,000; in the data active = inhibition above about 40%;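 note: 0% = vehicle and 100% = reference inhibitor; higher value means more JC-1 retained so stronger ABCB1 efflux block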
# ABCG2 inh = human ABCG2 inhibition, ABCB1 as counter-screen. Q9UNQ0. IgMXP3 cells, JC-1 efflux, flow cytometry. inhibition, % at 6.6 µM. hit rate 0.1% among 190,000. AID 1325;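 active = inhibition above 80%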;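 note: 0% = DMSO and 100% = nicardipine control wells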
#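 material = IgMXP3 (ABCG2) plus far-red-tagged CCRF-Adr (ABCB1) cells | amount = 3 million cells/mL, equal mix of both lines | also added = JC-1 transporter substrate | dosing = one concentration, 6.6 µM final | schedule = 10 min at 25 °C | measured by = flow cytometric JC-1 green MFI at 530 nm | read-out basis = percent efflux inhibition, scaled nicardipine 100% to DMSO 0%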
# Lmaj promast = Leishmania major promastigote growth inhibition; Leishmania major promastigotes, resazurin fluorescence viability; inhibition, % at 10 µM; hit rate 9% among 200,000; in the data active = inhibition above about 50%;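 note: promastigotes grown with compound for 44 hours at 28 °C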
# WT yeast gro inh = growth inhibition of WT yeast, mitochondrial fusion screen | mitochondrial fusion phenotypic screen, WT strain | inhibition, % at 10 µM | hit rate 2.1% among 190,000; in the data active = inhibition above about 58%; tested in S. cerevisiae
# Starred values were filed as active, the others as inactive. Rows were chosen to be rich in hits. Some 12% of all compounds tested hit in one or more screens of this group.
SMILES,RAM inhibit,ABCB1 block,ABCG2 inh,Lmaj promast,WT yeast gro inh
Cc1ccc(CSCCNC(=O)/C=C/c2ccc(Cl)cc2)cc1,1,0,0,-7,-15
COc1ccc(C(=O)Nc2cccnc2)cc1OC,-1,1,2,0,0
Cn1c(=O)c(C(=O)NCC2CCCO2)c(O)c2ccccc21 (centres undefined),0,1,6,-4,16
COc1ccc(CN2CNc3c(c(=O)n(C)c(=O)n3C)C2)cc1,1,0,1,-7,4
CC(Sc1ccc(Cl)cc1)C(=O)Nc1ccc2c(c1)OCO2 (centres undefined),0,0,1,1,10
C=CCc1c(C)nc(C)nc1N/N=C/c1ccccc1O,0,4,16,99*,-8
